Test results: ChEMBL document CHEMBL4402514, “Norepinephrine-Transporter-Targeted and DNA-Co-Targeted Theranostic Guanidines” (J Med Chem, 2020)

What was measured:
[1] = Drug level in human SK-N-SH cells DNA at 40 +/- 0.5 kBq/mL after 1 hr and followed by compound washout with non-radioactive medium/PBS and measured immediately by gamma counting method relative to control; type: ADME, cell-based
In short: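 SK-N-SH cells were exposed 1 h to 125I compound (≈39–40 kBq/mL), then washed with nonradioactive medium and PBS. Cells were processed immediately (1 h) or re-incubated in fresh medium for 23 h (24 h). Cytoplasmic, nuclear and DNA fractions were gamma-counted.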

[2] = Drug uptake in human BE(2)-C cells assessed as level of 125I-incorporation into DNA incubated 1 hr followed by compound washout with non-radioactive medium/PBS and measured after 23 hrs by gamma counting method relative to control; type: ADME, cell-based
In short: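 BE(2)-C cells were treated with radioiodinated guanidine for 1 h, washed with nonradioactive medium and PBS. They were processed immediately or returned to the incubator for a further 23 h. 125I in the DNA fraction was gamma-counted. Values are average (n ≥ 3) ± SD.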

[3] = Half life in EMEM medium by HPLC analysis; type: physicochemical
[4] = Drug uptake in human SK-N-SH cells assessed as level of 125I-incorporation into DNA after 1 hr and followed by compound washout with non-radioactive medium/PBS and measured immediately by gamma counting method relative to control; type: ADME, cell-based
In short: (§1)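 SK-N-SH cells exposed to the 125I-labelled guanidine for 1 h, then washed with nonradioactive medium and PBS. Cells were either processed at once (1 h) or given fresh nonradioactive medium and returned to the incubator for 23 h (24 h). Subcellular fractions (cytoplasm, DNA) were counted by γ-counter. Values are mean and SD, n ≥ 3.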

[5] = Stability in human SK-N-SH cells assessed as parent compound level after 24 hrs by HPLC analysis; type: ADME, cell-based; conditions: read-out: Stability
In short: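 The compound was incubated 24 h in cell culture medium without cells or with SK-N-SH cells. Intact compound and 125IUdR catabolite were quantified by radio-HPLC on a C18 column at 0.8 mL/min, with a 0–95% CH3CN gradient over 50 min and 95% for 20 min.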

[6] = Drug level in tumor of NCR nu/nu mouse xenografted with human BE(2)-C cells at 0.83 +/- 0.09 MBq administered intratumorally pretreated with 9 umol of BNPP after 24 hrs by gamma counting analysis; type: ADME, tissue-based, Neoplasm; conditions: in vivo, other
In short: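 BE(2)-C xenograft-bearing nude mice were pre-injected with the carboxylesterase inhibitor bis-para-nitrophenylphosphate (9 or 18 μmol). They then received intratumor IDG. Tumor %ID/g was determined at 24 h.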

[7] = system: BE(2)-C; test: Antitumor activity against human BE(2)-C cells xenografted with NCR nu/nu mouse assessed as doubling time at 8.4 +/- 0.3 mBq administered intratumorally measured up to 7 days (reference value: 2.4 days); type: functional
In short: (§2)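 Athymic Ncr nu/nu female and male mice bearing subcutaneous BE(2)-C xenografts were randomized by lottery into untreated control and treatment groups. Treatment was a single intratumor injection of 8.4 ± 0.3 MBq/mouse. Tumor volumes were followed to day 7 (controls) or day 14. Doubling times were calculated from day 0 to 7 and day 0 to 14. Values are average ± std err.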

[8] = target: T1, Sodium-dependent noradrenaline transporter (Homo sapiens, UniProt P23975); test: Substrate activity at NET in human SK-N-SH cells assessed as inhibition of drug uptake by measuring MIBG IC50 incubated for 1 hr in presence of nonradioactive MIBG at 37 degC by filtration based gamma counting method; type: cell-based
In short: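 This was a cell-suspension competition assay. SK-N-SH cells in suspension were incubated with 125I-guanidine and graded nonradioactive MIBG, and uptake was read by filtration and γ-counting. Runs were done at 37 °C, or at 4 °C after cooling the cells on ice. The MIBG IC50 was estimated from the inhibition curves.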

[9] = Half life in mouse serum by HPLC analysis; type: ADME, cell-free
In short: (§3)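 Radioiodinated guanidines were incubated in mouse, human or pig serum and analyzed by radio-HPLC on a C18 column at 0.8 mL/min. The gradient was 0–95% CH3CN over 50 min, then 95% for 20 min. Intact compound was fitted to monoexponential degradation to give half-life. Values are average ± std err.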

[10] = system: BE(2)-C; test: Antitumor activity against human BE(2)-C cells xenografted with NCR nu/nu mouse assessed as tumor volume at 8.4 +/- 0.3 mBq administered intratumorally after 1 day (reference value: 0.39 +/- 0.15 cm3); type: functional; in short: as §2
[11] = target: T1, Sodium-dependent noradrenaline transporter; test: Substrate activity at NET in human BE(2)-C cells assessed as inhibition of drug uptake by measuring MIBG IC50 incubated for 1 hr in presence of nonradioactive MIBG by gamma counting method; type: cell-based
[12] = system: SK-N-SH; test: Anticlonogenic activity against human SK-N-SH cells assessed as number of colonies at 40 +/- 0.5 kBq/mL kBq/mL after 24 hr by crystal violet staining based assay; type: functional
In short: (§4)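 SK-N-SH cells exposed for 1 h to 125I-MIBG (39.3 ± 0.3 kBq/mL extracellular) or IDG (40 ± 0.5 kBq/mL). For the 1 h group, cells were washed with nonradioactive medium and PBS, harvested with trypsin and replated for the clonogenic assay. For the 24 h group, cells were washed, given fresh nonradioactive medium and incubated a further 23 h before plating. Colonies were counted.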

[13] = Half life in human serum by HPLC analysis; type: ADME, cell-free; in short: as §3
[14] = Stability in human serum assessed as intact compound level after 5 mins by HPLC analysis; type: ADME, cell-free; conditions: read-out: Stability; in short: as §3
[15] = Drug uptake in human SK-N-SH cells assessed as level of 125I-incorporation into DNA incubated 1 hr followed by compound washout with non-radioactive medium/PBS and measured after 23 hrs by gamma counting method relative to control; type: ADME, cell-based; in short: as §1
[16] = system: BE(2)-C; test: Antiproliferative activity against human BE(2)-C cells assessed as intracellular concentration of 125I required to show 63% inhibition after 1 hr; type: cell-based
In short: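 BE(2)-C cells were treated for 1 h with several IDG concentrations, washed extensively, harvested with trypsin and replated for clonogenic assay. Cellular 125I uptake was measured per cell. D37 (63% kill) was estimated from survival versus extracellular concentration or intracellular content (mBq/cell). Values are average (std error).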

[17] = system: SK-N-SH; test: Anticlonogenic activity against human SK-N-SH cells assessed as number of colonies at 40 +/- 0.5 kBq/mL kBq/mL after 1 hr by crystal violet staining based assay; type: functional; in short: as §4
[18] = target: T1, Sodium-dependent noradrenaline transporter; test: Substrate activity at NET in human SK-N-SH cells assessed as inhibition of drug uptake by measuring MIBG IC50 incubated for 1 hr in presence of nonradioactive MIBG by gamma counting method; type: cell-based
In short: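 Exponentially growing SK-N-SH monolayers (endogenous NET) were exposed for 1 h to 125I-labelled guanidine plus nonradioactive MIBG over a range of concentrations. Cell-associated 125I was counted in a γ-counter, and the MIBG IC50 was estimated.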

[19] = Ratio of tumor to blood concentration in NCR nu/nu mouse xenografted with human BE(2)-C cells at 0.33 +/- 0.05 MBq administered intratumorally after 24 hrs by gamma counting method; type: ADME, tissue-based; conditions: tumour, other
In short: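 Athymic Ncr nu/nu female and male mice bearing subcutaneous BE(2)-C xenografts received intratumor injections of the 125I agent. Tissues, tumor and blood were collected at 24 h and counted for radioactivity, expressed as %ID/g. Tumor-to-blood ratios were derived.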

T1 sequence (P23975 whole entry): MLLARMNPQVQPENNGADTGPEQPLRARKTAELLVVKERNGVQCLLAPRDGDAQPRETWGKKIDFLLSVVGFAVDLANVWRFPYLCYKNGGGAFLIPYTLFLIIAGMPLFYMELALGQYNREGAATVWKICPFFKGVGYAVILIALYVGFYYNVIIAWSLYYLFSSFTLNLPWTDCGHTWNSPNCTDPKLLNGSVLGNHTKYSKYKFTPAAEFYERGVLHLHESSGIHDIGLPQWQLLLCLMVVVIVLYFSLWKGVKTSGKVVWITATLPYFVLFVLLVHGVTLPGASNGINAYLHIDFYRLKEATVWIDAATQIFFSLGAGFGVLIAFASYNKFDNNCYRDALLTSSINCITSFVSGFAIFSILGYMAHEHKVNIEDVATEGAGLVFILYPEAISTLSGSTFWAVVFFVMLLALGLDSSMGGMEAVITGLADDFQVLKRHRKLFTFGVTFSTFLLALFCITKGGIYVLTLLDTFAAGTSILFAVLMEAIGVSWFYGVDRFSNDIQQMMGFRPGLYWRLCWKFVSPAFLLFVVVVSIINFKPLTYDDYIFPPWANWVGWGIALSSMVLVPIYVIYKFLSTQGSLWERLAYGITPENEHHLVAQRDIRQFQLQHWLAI

## N=C(N)NCCCCCC(=O)O[C@H]1C[C@H](n2cc([125I])c(=O)[nH]c2=O)O[C@@H]1CO
[1]
  Drug uptake: 70 to 80%
[2]
  Drug uptake: 99%
[3]
  half-life: 4.58 days
[4]
  Drug uptake: 81%
[5]
  remaining at 24 h: 33%
[6]
  Drug uptake: 1.63 % ID/g
[7]
  Time: 14.9 days
[8]
  IC50: 35.2 µM
[9]
  half-life: 3.54 min
[10]
  Activity: 0.42 cm3
[11]
  IC50: 8.2 µM
[12]
  Activity: 97
[13]
  half-life: 137 min
[14]
  remaining at 5 min: 93%
[15]
  Drug uptake: > 97%
[16]
  Activity: 0.91 mBq
[17]
  Activity: 163
[18]
  IC50: 76.2 µM
[19]
  Ratio: 161
